Laboratory results taken from ChEMBL document CHEMBL2021866, “Design, synthesis, and pharmacological evaluation of benzamide derivatives as glucokinase activators” (Bioorg Med Chem, 2012).

Tests used:
[1] = target: T1, Hexokinase-4 (Homo sapiens, UniProt P35557); test: Activation of human recombinant glucokinase expressed in Escherichia coli BL21(DE3) coexpressing G6PDH assessed as glucose 6-phosphate formation by spectrometric analysis
T1 sequence (P35557 whole entry): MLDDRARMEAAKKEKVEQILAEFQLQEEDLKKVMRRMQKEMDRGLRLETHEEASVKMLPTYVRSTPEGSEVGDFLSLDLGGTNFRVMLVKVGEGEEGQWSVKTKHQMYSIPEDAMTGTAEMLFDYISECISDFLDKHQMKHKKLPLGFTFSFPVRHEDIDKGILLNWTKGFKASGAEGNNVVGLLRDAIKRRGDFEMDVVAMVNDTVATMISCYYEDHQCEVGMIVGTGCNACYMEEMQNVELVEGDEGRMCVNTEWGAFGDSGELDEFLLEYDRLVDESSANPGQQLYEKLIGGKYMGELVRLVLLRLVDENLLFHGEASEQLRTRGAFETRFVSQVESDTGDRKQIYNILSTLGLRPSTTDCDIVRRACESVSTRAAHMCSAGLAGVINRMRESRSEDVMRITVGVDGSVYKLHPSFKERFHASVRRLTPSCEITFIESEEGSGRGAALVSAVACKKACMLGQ

[2] = target: T2, Hexokinase-4 (Homo sapiens) (UniProt P35557); test: Activation of human recombinant glucokinase expressed in Escherichia coli BL21(DE3) coexpressing G6PDH assessed as glucose 6-phosphate formation by spectrometric analysis relative to control
T2 sequence (whole entry): T1 sequence (P35557 whole entry)
Summary of the method: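 N-terminal His6-tagged human GK, expressed in E. coli BL21(DE3), purified on Ni-NTA. NADPH formation followed as rate of A340. Fold activation taken against DMSO control (100%), and maximum fold reported.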

[3] = AUC (0 to infinity) in ICR mouse at 20 mg/kg, po; type: ADME, organism-based; parameters: time infinity, dose 20 mg/kg, route oral; conditions: plasma
Summary of the method: (§1)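 Mice received a single iv dose of 10 mg/kg or a single po dose of 20 mg/kg. Vehicle was DMSO, tween-80 and normal saline. Plasma concentration–time data gave CL, Vss and t1/2 from the iv arm, and Cmax, Tmax, AUC0-∞ and F from the po arm. Values are the average of three runs.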

[4] = target: T2, Hexokinase-4 (Homo sapiens); test: Ratio of EC50 for GK50 to compound for activation of human recombinant glucokinase expressed in Escherichia coli BL21(DE3) coexpressing G6PDH assessed as glucose 6-phosphate formation by spectrometric analysis
Summary of the method: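 EC50 obtained in the same G6PDH-coupled A340 assay of His6-tagged human GK, with GK50 run in parallel. Six compound concentrations per curve, and fold activity over DMSO control fitted to a four-parameter logistic sigmoid. Values are means of three independent experiments.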

[5] = Tmax in ICR mouse at 20 mg/kg, po; type: ADME, organism-based; parameters: dose 20 mg/kg, route oral; conditions: in vivo; summary of the method: as §1
[6] = Oral bioavailability in ICR mouse at 20 mg/kg; type: ADME, organism-based; conditions: in vivo; summary of the method: as §1
[7] = Half life in ICR mouse at 10 mg/kg, iv; type: ADME, organism-based; parameters: dose 10 mg/kg, route intravenous; conditions: in vivo; summary of the method: as §1
[8] = system: Mus musculus; test: Hypoglycemic activity in ICR mouse assessed as reduction in blood glucose level at 10 mg/kg, po measured within 1 hr relative to control; type: functional; parameters: scale not given: the % may be the effect or the level left
Summary of the method: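 Male ICR mice, 8 weeks old, on a reversed light cycle, were fasted 2 h with water allowed and grouped by body weight. They were dosed orally with 10 mg/kg or with vehicle (0.5% carboxymethylcellulose). Blood glucose was tracked, with ΔBG taken from 0 min, and reduction expressed against vehicle within 1 h. Mean ± SEM, n = 6.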

[9] = Clearance in ICR mouse at 10 mg/kg, iv; type: ADME, organism-based; parameters: dose 10 mg/kg, route intravenous; conditions: in vivo; summary of the method: as §1
[10] = Cmax in ICR mouse at 20 mg/kg, po; type: ADME, organism-based; parameters: dose 20 mg/kg, route oral; conditions: in vivo; summary of the method: as §1
[11] = Volume of distribution at steady state in ICR mouse at 10 mg/kg, iv; type: ADME, organism-based; parameters: dose 10 mg/kg, route intravenous; conditions: in vivo, read-out: Vdss; summary of the method: as §1

EC50 [1] [nM]	fold change (FC) [2]	SMILES	also measured
44.8	1.6	CC(C)=CCOc1cc(Oc2ccc(S(=O)(=O)N3C[C@@H](C)O[C@@H](C)C3)cc2)cc(C(=O)Nc2cc(C)n(C)n2)c1	–
> 1000	–	CC(C)=CCOc1cc(Oc2ccc(S(=O)(=O)C3CC3)cc2)cc(C(=O)Nc2nccn3ccnc23)c1	–
144	1.5	CC(C)=CCOc1cc(Oc2ccc(S(=O)(=O)N3CC4CCC(C3)O4)cc2)cc(C(=O)Nc2cc(C)n(C)n2)c1	–
48	2.1	CC(C)=CCOc1cc(Oc2ccc(S(=O)(=O)N3CCOCC3)cc2)cc(C(=O)Nc2nccs2)c1	–
78	1.9	CC(C)=CCOc1cc(Oc2ccc(S(=O)(=O)N3CC4CCC(C3)O4)cc2)cc(C(=O)Nc2ncc(F)s2)c1	–
90.1	1.5	CC(C)=CCOc1cc(Oc2ccc(S(=O)(=O)C3CC3)cc2)cc(C(=O)Nc2cc(C)n(C)n2)c1	–
28.3	2.4	CC(C)=CCOc1cc(Oc2ccc(S(=O)(=O)C3CC3)cc2)cc(C(=O)Nc2nccs2)c1	AUC(0-inf) [3]: 39800 ng·h/mL; Ratio EC50 [4]: 8; Tmax [5]: 1 h; bioavailability [6]: 38.6%; half-life [7]: 138 min; Activity [8]: 5.5%; clearance [9]: 3.33 mL/min/kg; Cmax [10]: 15800 ng/mL; Vd [11]: 0.28 L/kg
491	1.7	COC1CCN(S(=O)(=O)c2ccc(Oc3cc(OCC=C(C)C)cc(C(=O)Nc4ccn(C)n4)c3)cc2)CC1	–
47.7	1.8	CC(C)=CCOc1cc(Oc2ccc(S(=O)(=O)C3CC3)cc2)cc(C(=O)Nc2ncc(F)s2)c1	–
95.1	1.5	CC(C)=CCOc1cc(Oc2ccc(S(=O)(=O)N3CCOCC3)cc2)cc(C(=O)Nc2cc(C)n(C)n2)c1	–
44.8	2.2	CC(C)=CCOc1cc(Oc2ccc(S(=O)(=O)N3CC[C@H](F)C3)cc2)cc(C(=O)Nc2ncc(F)s2)c1	AUC(0-inf) [3]: 1790 ng·h/mL; Tmax [5]: 1 h; bioavailability [6]: 9.5%; half-life [7]: 354 min; Activity [8]: 8.1%; clearance [9]: 17.8 mL/min/kg; Cmax [10]: 1090 ng/mL; Vd [11]: 1.2 L/kg
101	1.7	CC(C)=CCOc1cc(Oc2ccc(S(=O)(=O)N3CC4CCC(C3)O4)cc2)cc(C(=O)Nc2nccs2)c1	–
265	1.8	CC(C)=CCOc1cc(Oc2ccc(S(=O)(=O)N3C[C@@H](C)O[C@@H](C)C3)cc2)cc(C(=O)Nc2ccn(C)n2)c1	–
63.1	1.9	CC(C)=CCOc1cc(Oc2ccc(S(=O)(=O)N3CC[C@H](F)C3)cc2)cc(C(=O)Nc2cc(C)n(C)n2)c1	–
52	1.8	CC(C)=CCOc1cc(Oc2ccc(S(=O)(=O)N3CCOCC3)cc2)cc(C(=O)Nc2ncc(F)s2)c1	–
83.5	2.1	CC(C)=CCOc1cc(Oc2ccc(S(=O)(=O)N3CC[C@H](F)C3)cc2)cc(C(=O)Nc2ccn(C)n2)c1	–
62.6	1.5	CC(C)=CCOc1cc(Oc2ccc(S(=O)(=O)N3C[C@@H](C)O[C@@H](C)C3)cc2)cc(C(=O)Nc2nccs2)c1	–
460	1.8	COC1CCN(S(=O)(=O)c2ccc(Oc3cc(OCC=C(C)C)cc(C(=O)Nc4cc(C)n(C)n4)c3)cc2)CC1	–
890	0.7	CC(C)=CCOc1cc(Oc2ccc(S(=O)(=O)C3CC3)cc2)cc(C(=O)Nc2nc(C(C)(C)C)cs2)c1	–
90.4	1.7	COC1CCN(S(=O)(=O)c2ccc(Oc3cc(OCC=C(C)C)cc(C(=O)Nc4nccs4)c3)cc2)CC1	–
242	1.7	CC(C)=CCOc1cc(Oc2ccc(S(=O)(=O)N3CC4CCC(C3)O4)cc2)cc(C(=O)Nc2ccn(C)n2)c1	–
120	1.5	CC(C)=CCOc1cc(Oc2ccc(S(=O)(=O)C3CC3)cc2)cc(C(=O)NC2=NC(=O)CS2)c1	–
64.6	1.7	COC1CCN(S(=O)(=O)c2ccc(Oc3cc(OCC=C(C)C)cc(C(=O)Nc4ncc(F)s4)c3)cc2)CC1	–
165	1.6	CC(C)=CCOc1cc(Oc2ccc(S(=O)(=O)C3CC3)cc2)cc(C(=O)Nc2cnc(C)cn2)c1	–
65.4	1.7	CC(C)=CCOc1cc(Oc2ccc(S(=O)(=O)N3C[C@@H](C)O[C@@H](C)C3)cc2)cc(C(=O)Nc2ncc(F)s2)c1	–
250	0.9	CC(C)=CCOc1cc(Oc2ccc(S(=O)(=O)C3CC3)cc2)cc(C(=O)Nc2nc(-c3ccc(F)cc3)cs2)c1	–
52.3	1.9	CC(C)=CCOc1cc(Oc2ccc(S(=O)(=O)N3CC[C@H](F)C3)cc2)cc(C(=O)Nc2nccs2)c1	–
297	3	CC(C)=CCOc1cc(Oc2ccc(S(=O)(=O)N3CCOCC3)cc2)cc(C(=O)Nc2ccn(C)n2)c1	–
